Reference: ChEMBL document CHEMBL5346888, “Insight into non-nucleoside triazole-based systems as viral polymerases inhibitors” (Eur J Med Chem, 2023)

Columns and labels:
[1] = molecular target: Hepatitis C virus NS5B RNA-dependent RNA polymerase (Hepatitis C virus, UniProt Q8JXU8); test: Inhibition of Hepatitis C virus NS5B polymerase; parameters: species or system Hepacivirus hominis
[2] = system: Hepatitis C virus; test: Antiviral activity against HCV assessed as reduction in viral growth; format: functional, organism-based, Hepacivirus hominis
[3] = Cytotoxicity against dog MDCK cells assessed as reduction in cell viability; format: toxicity, cell-based, Canis lupus familiaris
[4] = Selectivity index, ratio of CC50 for cytotoxicity against human MT4 cells assessed as reduction in cell viability to EC50 for antiviral activity against HIV-1 RES056 infected in human MT4 cells; format: toxicity, cell-based; conditions: read-out: Ratio CC50/EC50
Summary of the method: (§1)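 MT-4 cells infected with wild-type HIV-1 IIIB, or with RES056 (K103N + Y181C double RT mutant) for the SI ratio line. Antiviral activity and cytotoxicity were both read by the tetrazolium (MTT) colorimetric method. […] SI was calculated as CC50/EC50.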

[5] = system: Human immunodeficiency virus 1; test: Antiviral activity against wild type HIV-1 IIIB infected in human MT4 cells assessed as reduction in virus-induced cytopathicity by MTT assay; format: functional, organism-based; conditions: Human immunodeficiency virus 1, IIIB; summary of the method: as §1
[6] = Selectivity index, ratio of CC50 for cytotoxicity against human MT4 cells assessed as reduction in cell viability to EC50 for antiviral activity against wild type HIV-1 IIIB infected in human MT4 cells; format: toxicity, cell-based; conditions: read-out: Ratio CC50/EC50; summary of the method: as §1
[7] = molecular target: CYP2D6 (Homo sapiens, UniProt P10635); test: Inhibition of CYP2D6 (unknown origin); format: ADME
[8] = Selectivity index, ratio of CC50 for cytotoxicity against African green monkey Vero E6 cells assessed as reduction in cell viability to EC50 for antiviral activity against SARS-CoV-2 infected in African green monkey Vero E6 cells assessed as inhibition of virus growth; format: toxicity, cell-based, Vero C1008; conditions: read-out: Ratio CC50/EC50
[9] = system: SARS-CoV-2; test: Antiviral activity against SARS-CoV-2 infected in African green monkey Vero E6 cells assessed as inhibition of virus growth; format: functional, organism-based; conditions: Severe acute respiratory syndrome coronavirus 2, Vero C1008
[10] = molecular target: Hepatitis C virus NS5B RNA-dependent RNA polymerase (Hepatitis C virus) (UniProt Q8JXU8); test: Inhibition of Hepatitis C virus NS5B polymerase at 100 uM relative to control; conditions: Hepacivirus hominis
[11] = Antiviral activity against RSV B infected in human HEp-2 cells assessed as inhibition of virus-induced cytopathogenic effect; format: functional, cell-based; conditions: human respiratory syncytial virus
[12] = system: Human orthopneumovirus; test: Antiviral activity against RSV A infected in human HEp-2 cells assessed as inhibition of virus-induced cytopathogenic effect; format: functional, organism-based; conditions: human respiratory syncytial virus
[13] = Cytotoxicity against human MT4 cells assessed as reduction in cell viability; format: toxicity, cell-based; summary of the method: as §1
[14] = Cytotoxicity against dog MDCK cells assessed as reduction in cell viability by MTT assay; format: toxicity, cell-based, Canis lupus familiaris
[15] = system: Influenza A virus; test: Antiviral activity against Influenza A virus H9N2 infected in MDCK cells assessed as inhibition of viral replication; format: functional, organism-based
[16] = Selectivity index, ratio of CC50 for cytotoxicity against dog MDCK cells assessed as reduction in cell viability by MTT assay to EC50 for antiviral activity against influenza A H1N1 infected in MDCK cells assessed as reduction in viral replication by plaque reduction assay; format: toxicity, cell-based; conditions: read-out: Ratio CC50/EC50
[17] = system: Influenza A virus; test: Antiviral activity against influenza A H1N1 infected in MDCK cells assessed as reduction in viral replication by plaque reduction assay; format: functional, organism-based
[18] = system: Human immunodeficiency virus 1; test: Antiviral activity against HIV-1 harboring K103 N/Y181C double mutant infected in human HeLa cells assessed as reduction in viral growth; format: functional, organism-based; conditions: Human immunodeficiency virus 1, HeLa
[19] = system: Human immunodeficiency virus 1; test: Antiviral activity against wild type HIV-1 infected in human HeLa cells assessed as reduction in viral growth; format: functional, organism-based; conditions: Human immunodeficiency virus 1, HeLa
[20] = system: Human immunodeficiency virus 1; test: Antiviral activity against HIV-1 harboring reverse transcriptase F227L/V106A double mutant infected in human MT4 cells assessed as reduction in virus-induced cytopathic effect; format: functional, organism-based; conditions: Human immunodeficiency virus 1, MT4
[21] = system: Human immunodeficiency virus 1; test: Antiviral activity against HIV-1 harboring reverse transcriptase K103N mutant infected in human MT4 cells assessed as reduction in virus-induced cytopathic effect; format: functional, organism-based; conditions: Human immunodeficiency virus 1, MT4
[22] = system: Human immunodeficiency virus 1; test: Antiviral activity against HIV-1 harboring reverse transcriptase Y181C mutant infected in human MT4 cells assessed as reduction in virus-induced cytopathic effect; format: functional, organism-based; conditions: Human immunodeficiency virus 1, MT4
[23] = system: Human immunodeficiency virus 1; test: Antiviral activity against HIV-1 harboring reverse transcriptase Y188L mutant infected in human MT4 cells assessed as reduction in virus-induced cytopathic effect; format: functional, organism-based; conditions: Human immunodeficiency virus 1, MT4
[24] = system: Human immunodeficiency virus 1; test: Antiviral activity against HIV-1 harboring reverse transcriptase E138K mutant infected in human MT4 cells assessed as reduction in virus-induced cytopathic effect; format: functional, organism-based; conditions: Human immunodeficiency virus 1, MT4
[25] = Selectivity index, ratio of CC50 for cytotoxicty against human Huh-7 cells to EC50 for antiviral activity against HCV infected in human Huh-7 cells assessed as reduction in viral infection; format: toxicity, cell-based; conditions: read-out: Ratio CC50/EC50
[26] = system: Human immunodeficiency virus 1; test: Antiviral activity against HIV-1 harboring K103N/Y181C double mutant infected in human HeLa cells assessed as reduction in viral growth incubated for 48 hrs by bright-glo luciferase assay; format: functional, organism-based; conditions: Human immunodeficiency virus 1, HeLa
[27] = Cytotoxicity against human HeLa cells assessed as reduction in cell viability incubated for 48 hrs by cellTiter-glo assay; format: toxicity, cell-based
[28] = system: Human immunodeficiency virus 1; test: Antiviral activity against wild type HIV-1 infected in human HeLa cells assessed as reduction in viral growth incubated for 48 hrs by bright-glo luciferase assay; format: functional, organism-based; conditions: Human immunodeficiency virus 1, HeLa
[29] = system: Huh-7; test: Anticancer activity against human Huh-7 cells measured after 72 hrs; format: functional, cell-based; conditions: Huh-7, 72 h

Hepatitis C virus NS5B RNA-dependent RNA polymerase, sequence (Q8JXU8 whole entry): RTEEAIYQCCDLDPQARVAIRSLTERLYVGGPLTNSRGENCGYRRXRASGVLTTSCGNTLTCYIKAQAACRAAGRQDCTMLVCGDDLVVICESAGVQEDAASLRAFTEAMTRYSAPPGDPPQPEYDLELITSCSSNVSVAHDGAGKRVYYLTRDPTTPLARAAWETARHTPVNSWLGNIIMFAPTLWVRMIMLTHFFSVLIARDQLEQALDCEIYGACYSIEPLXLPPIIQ
Hepatitis C virus NS5B RNA-dependent RNA polymerase (Hepatitis C virus), sequence (Q8JXU8 as listed by the source): as the sequence (Q8JXU8 whole entry) above
CYP2D6, sequence (P10635 whole entry): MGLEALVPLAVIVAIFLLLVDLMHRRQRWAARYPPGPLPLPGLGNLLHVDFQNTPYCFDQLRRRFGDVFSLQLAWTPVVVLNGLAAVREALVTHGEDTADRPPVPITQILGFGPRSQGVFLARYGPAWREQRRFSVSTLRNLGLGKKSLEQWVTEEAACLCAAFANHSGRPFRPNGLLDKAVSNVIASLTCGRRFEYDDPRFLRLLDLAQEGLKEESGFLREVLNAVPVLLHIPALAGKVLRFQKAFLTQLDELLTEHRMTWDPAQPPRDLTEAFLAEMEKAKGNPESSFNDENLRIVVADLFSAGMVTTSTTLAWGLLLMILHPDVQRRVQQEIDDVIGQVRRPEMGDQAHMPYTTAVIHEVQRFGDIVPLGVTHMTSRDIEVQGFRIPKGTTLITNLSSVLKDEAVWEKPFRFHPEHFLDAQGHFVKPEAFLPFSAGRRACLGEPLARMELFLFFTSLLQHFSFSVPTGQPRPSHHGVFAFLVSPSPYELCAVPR

Compound `Cc1cc(C)n2nc(CC3=C(O)CC(CCc4ccc(C(C)(C)C#N)c(F)c4)(C4CCCC4)OC3=O)nc2n1` (stereo unspecified) has an IC50 [1] of 3 nM and an EC50 [2] of 15 nM.
For `COc1ccc(C(=O)Nc2nc3n(n2)C(c2ccccc2)C=C(C)N3)cc1` (stereo unspecified), the CC50 [3] was greater than 250000 nM.
In the case of `Cc1cc(C)c(Oc2cc(Nc3ccc(C#N)cc3)ncc2C(=O)NCc2cn(CC(=O)N3CCCC3)nn2)c(C)c1`, the selectivity ratio [4] is reported as 41, the EC50 [5] is reported as 20 nM and the selectivity ratio [6] is reported as 2100.
Compound `Cc1cc(C)n2nc(CC3=C(O)CC(CCc4ccc(C(C)(C)O)c(F)c4)(C4CCCC4)OC3=O)nc2n1` (stereo unspecified) has an IC50 [1] of 140 nM and an IC50 [7] greater than 6000 nM.
In the case of `CCc1cc(CCC2(C3CCCC3)CC(O)=C(Cc3nc4nc(C)cc(C)n4n3)C(=O)O2)cc(CC)n1` (stereo unspecified), the IC50 [1] is reported as 16 nM.
`O=C(OCc1cn(-c2ccc([N+](=O)[O-])cc2)nn1)c1cnccn1` showed a selectivity ratio [8] of 10.3 and an IC50 [9] of 477 nM.
`CCc1cc(CC[C@]2(C3CCCC3)CC(O)=C(Cc3nc4nc(C)cc(C)n4n3)C(=O)O2)cc(CC)n1` [FILIBUVIR] gave an IC50 [1] of 7 nM.
Compound `CCCCn1c(CC2(CC)OCCc3c2[nH]c2c(CC)cccc32)n[nH]c1=S` (stereo unspecified) has an IC50 [1] of 25400 nM and an inhibition [10] of 72.3%.
`COc1cc(-c2noc(-c3nnn(-c4ccccc4Cl)c3C)n2)cc(OC)c1OC` gave an EC50 [11] of 1000 nM and an EC50 [12] of 1000 nM.
For `NC(=O)c1nc(F)cnc1O`, the selectivity ratio [8] was 3.8 and the IC50 [9] was 1380 nM.
In the case of `CCCn1c(CC2(CC)OCCc3c2[nH]c2c(CC)cccc32)n[nH]c1=S` (stereo unspecified), the IC50 [1] is reported as 26000 nM and the inhibition [10] is reported as 69%.
`O=C(OCc1cn(-c2ccc(Cl)cc2)nn1)c1cnccn1` showed a selectivity ratio [8] of 1.7 and an IC50 [9] of 1150 nM.
For `CCc1cccc2c3c([nH]c12)C(CC)(Cc1n[nH]c(=S)n1C1CCCCC1)OCC3` (stereo unspecified), the inhibition [10] was 45.6%.
Work on `Cc1ccnc2c1NC(=O)c1cccnc1N2C1CC1` [NEVIRAPINE] yielded a CC50 [13] greater than 15000 nM.
Compound `C=CCn1c(CC2(CC)OCCc3c2[nH]c2c(CC)cccc32)n[nH]c1=S` (stereo unspecified) has an IC50 [1] of 40300 nM and an inhibition [10] of 58.2%.
In the case of `CCc1c(C)nc2nnc(-c3ccccc3Cl)n2c1O`, the CC50 [14] is reported as 125000 nM, the EC50 [15] is reported as 90 nM and the selectivity ratio [16] is reported as 227. For the same compound, the EC50 [17] was 550 nM.
Compound `COc1ccc(-n2cc(COC(=O)c3cnccn3)nn2)cc1` has a selectivity ratio [8] of 3.2 and an IC50 [9] of 120 nM.
For `Cc1ccc(NC(=O)CSc2nnc(C)n2-c2ccccc2)c(Br)c1`, the EC50 [18] was 1300 nM and the EC50 [19] was 100 nM.
`CCc1cccc2c3c([nH]c12)C(CC)(Cc1n[nH]c(=S)n1CC)OCC3` (stereo unspecified) showed an IC50 [1] of 21600 nM and an inhibition [10] of 74.6%.
`COc1ccccc1-n1cc(COC(=O)c2cnccn2)nn1` showed a selectivity ratio [8] of 2.1 and an IC50 [9] of 1080 nM.
`Cc1cc(C)c(Oc2cc(Nc3ccc(C#N)cc3)ncc2C(=O)NCc2cn(CC(=O)N3CCOCC3)nn2)c(C)c1` showed a selectivity ratio [4] of 12, an EC50 [5] of 20 nM and a selectivity ratio [6] of 9280.
`CC(C)Nc1cccnc1N1CCN(C(=O)c2cc3cc(NS(C)(=O)=O)ccc3[nH]2)CC1` [DELAVIRDINE] showed an EC50 [20] of 2270 nM, an EC50 [21] of 3000 nM and an EC50 [5] of 38 nM. It also gave a selectivity ratio [6] of 733, an EC50 [22] of 2460 nM and an EC50 [23] of 840 nM. For the same compound, the EC50 [24] was 51 nM.
With `CCc1cc(CC[C@@]2(C3CCCC3)CC(O)=C(Cc3nc4nc(C)cc(C)n4n3)C(=O)O2)cc(CC)n1` the IC50 [1] was 12 nM.
`O=C(OCc1cn(-c2ccc(F)cc2)nn1)c1cnccn1` gave a selectivity ratio [8] of 0.3 and an IC50 [9] of 12200 nM.
With `Cc1cc(C)c(Oc2cc(Nc3ccc(C#N)cc3)ncc2C(=O)NCc2cn(CCC#N)nn2)c(C)c1` the selectivity ratio [4] was 17 and the selectivity ratio [6] was 2040.
Work on `O=C(OCc1cn(-c2ccccc2Cl)nn1)c1cnccn1` yielded a selectivity ratio [8] of 3.7 and an IC50 [9] of 952 nM.
With `CCc1cccc2c3c([nH]c12)C(CC)(Cc1n[nH]c(=S)n1Cc1ccccc1)OCC3` (stereo unspecified) the inhibition [10] was 3.78%.
With `O=C(CC(=O)c1nnc[nH]1)c1ccc(OCc2ccc(F)cc2)cc1` the selectivity ratio [25] was greater than 128.
`CCC(C#N)(CC)c1ccc(CCC2(C3CCCC3)CC(O)=C(Cc3nc4nc(C)cc(C)n4n3)C(=O)O2)cc1F` (stereo unspecified) showed an IC50 [1] of 5 nM and an IC50 [7] greater than 6000 nM.
Compound `CCc1cccc2c3c([nH]c12)C(CC)(Cc1n[nH]c(=S)n1-c1ccccc1)OCC3` (stereo unspecified) has an inhibition [10] of 49.5%.
In the case of `NS(=O)(=O)c1ccc(NC(=O)CSc2nnc(Br)n2-c2ccc(C3CC3)c3ccccc23)c(Cl)c1`, the EC50 [26] is reported as 0.23 nM, the CC50 at 48 h [27] is reported as no less than 3000 nM and the EC50 [28] is reported as 0.14 nM.
`CCc1cccc2c3c([nH]c12)C(CC)(Cc1n[nH]c(=S)n1C)OCC3` (stereo unspecified) gave an IC50 [1] of 14800 nM, an EC50 [29] of 4290 nM and an inhibition [10] of 78.9%.
